The values below come from ChEMBL document CHEMBL2046279, “Trigoflavidols A-C, degraded diterpenoids with antimicrobial activity, from Trigonostemon flavidus” (J Nat Prod, 2012).

Usually IC50 stands for the concentration at which inhibition is half-maximal. What is called MIC is the lowest concentration that inhibits growth of the organism. A high value points to weaker potency.

One experiment relates to SMMC-7721. The experiment in a line: Cytotoxicity against human SMMC7721 cells by MTT assay. It counts as functional, cell-based.
The subject of another experiment is HL-60. The experiment in a line: Cytotoxicity against human HL60 cells by MTT assay. It counts as functional, cell-based. (In general: Tetrazolium dyes change colour on reduction, which living cells bring about.)
The subject of experiment [1] is Staphylococcus aureus. The experiment is described as follows: Antimicrobial activity against Staphylococcus aureus by agar plate punch assay. It counts as functional. In outline:
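Compounds dissolved in DMSO at 500 μg/mL; 50 μL placed in a 6 mm well punched in MH agar smeared with test organism suspension (1.5 × 10^9 cfu/mL). Read-out is diameter of the inhibition zone.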

The subject of a further experiment is SW480. The experiment is described as follows: Cytotoxicity against human SW480 cells by MTT assay. It counts as functional, cell-based.
The subject of experiment [2] is Staphylococcus aureus. The experiment in a line: Antimicrobial activity against 82 isolates of methicillin-resistant Staphylococcus aureus after 18 hrs by two-fold dilution method. In kind it is functional.
Another experiment deals with MCF7. The experiment in a line: Cytotoxicity against human MCF7 cells by MTT assay. In kind it is functional, cell-based.
Experiment [3] concerns Staphylococcus aureus. The experiment is described as follows: Antimicrobial activity against 8 isolates of methicillin-resistant Staphylococcus aureus after 18 hrs by two-fold dilution method. In kind it is functional.
Another experiment concerns A549. The experiment is described as follows: Cytotoxicity against human A549 cells by MTT assay. In kind it is functional, cell-based.
The subject of experiment [4] is Staphylococcus aureus. The experiment is described as follows: Antimicrobial activity against Staphylococcus aureus after 18 hrs by two-fold dilution method. In kind it is functional.

≈ marks a conversion by molar mass, not a printed value. Bounds are passed on as bounds.

In the case of `COC(=O)[C@@]1(O)[C@@]2(Oc3cc4c(cc(OC)c5cc(C)c(O)cc54)c(C)c3O2)c2c(cc(OC)c3cc(C)c(O)cc23)[C@@]1(C)O` [TRIGOFLAVIDOL B], the IC50 is 19.5 µM in the experiment with SMMC-7721; > 40 µM in the experiment with HL-60; 15.4 µM with SW480; 14.6 µM with MCF7; 17.1 µM in the experiment with A549. Also, the “diameter of the inhibition zone (DIZ)” value in the experiment with Staphylococcus aureus [1] is on record as >10 mm. Further, the MIC in the experiment on Staphylococcus aureus [2] is 3.12 µg/mL (≈ 5.09 µM); against Staphylococcus aureus [3] it was 3.12 µg/mL (≈ 5.09 µM); in the experiment with Staphylococcus aureus [4] it was 1.56 µg/mL (≈ 2.55 µM).

On to `CN[C@H](CC(C)C)C(=O)N[C@H]1C(=O)N[C@@H](CC(N)=O)C(=O)N[C@H]2C(=O)N[C@H]3C(=O)N[C@H](C(=O)N[C@H](C(=O)O)c4cc(O)cc(O)c4-c4cc3ccc4O)[C@H](O)c3ccc(c(Cl)c3)Oc3cc2cc(c3O[C@@H]2O[C@H](CO)[C@@H](O)[C@H](O)[C@H]2O[C@H]2C[C@](C)(N)[C@H](O)[C@H](C)O2)Oc2ccc(cc2Cl)[C@H]1O.Cl` [VANCOMYCIN HYDROCHLORIDE], for which the MIC in the experiment on Staphylococcus aureus [2] stood at 0.78 µg/mL; in the experiment on Staphylococcus aureus [3], 0.78 µg/mL; with Staphylococcus aureus [4], 1.56 µg/mL.

Take `Cc1cc2c(cc1O)C1=C(C3=C4C(=CC(=O)c5cc(C)c(O)cc54)C(C)(C)C3=O)C(=O)C(C)(C)C1=CC2=O` [NEOBOUTOMANNIN]: the IC50 in the experiment with SMMC-7721, in the experiment on HL-60, in the experiment with SW480, in the experiment with MCF7 and in the experiment with A549 was > 40 µM throughout. In addition, the MIC in the experiment with Staphylococcus aureus [4] was > 50 µg/mL.

For the compound `COc1cc2c(cc(OC)c3cc(C)c(O)cc32)oc1=O` [TRIGOFLAVIDOL C], the half-maximal inhibitory concentration (IC50) in the experiment on SMMC-7721, in the experiment with HL-60, in the experiment with SW480, with MCF7 and with A549 was > 40 µM each time. In addition, the MIC with Staphylococcus aureus [4] is > 50 µg/mL.

For the compound `COc1cc2c(cc(OC)c3cc(C)c(O)cc32)c(C)c1O` [TRIGONOCHINENE E], the IC50 in the experiment on SMMC-7721 came out at 29 µM; in the experiment with HL-60, 3.75 µM; with SW480, 20.5 µM; in the experiment on MCF7 it was 18.4 µM; in the experiment with A549 it was 21 µM. Also, the “diameter of the inhibition zone (DIZ)” value in the experiment on Staphylococcus aureus [1] is reported as >10 mm. The MIC against Staphylococcus aureus [4] was > 50 µg/mL.

Consider `COC(=O)[C@@]1(O)[C@]2(Oc3cc4c(cc(OC)c5cc(C)c(O)cc54)c(C)c3O2)c2c(cc(OC)c3cc(C)c(O)cc23)[C@@]1(C)O` (relative stereo), for which the IC50 in the experiment on SMMC-7721 amounted to 21.6 µM; in the experiment on HL-60, 21.1 µM; in the experiment on SW480 it was 15.9 µM; with MCF7, 14.6 µM; with A549 it was 19.8 µM. Also, in the experiment with Staphylococcus aureus [1], the “diameter of the inhibition zone (DIZ)” value is >10 mm. For the same compound, the MIC amounted to 6.25 µg/mL (≈ 10.2 µM) against Staphylococcus aureus [2], 3.12 µg/mL (≈ 5.09 µM) with Staphylococcus aureus [3] and 1.56 µg/mL (≈ 2.55 µM) against Staphylococcus aureus [4].
